Here are results for one compound from ChEMBL document CHEMBL5108057, “Development of MAO-A and 5-HT2AR Dual Inhibitors with Improved Antidepressant Activity” (J Med Chem, 2022).

The nature of series [1]: Inhibition of 5-HT2AR mRNA expression in zebra fish AB assessed as fold decrease in 2 delta delta CT level at 1 uM by RT-qPCR method relative to control. The series is classed as functional, Danio rerio. The method in brief:
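Total RNA from zebrafish was extracted with Trizol and reverse-transcribed with MMLV. SYBR Green qPCR: 95 °C 2 min; 40 cycles of 95, 60 and 72 °C, 30 s each; then 72 °C for 5 min. 5-HT2AR was normalized to GAPDH by the 2^−ΔΔCT method; mean ± SD, n = 3.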

Series [2] concerns the target T1, Amine oxidase [flavin-containing] A (Homo sapiens, UniProt P21397).
T1 sequence (P21397 whole entry): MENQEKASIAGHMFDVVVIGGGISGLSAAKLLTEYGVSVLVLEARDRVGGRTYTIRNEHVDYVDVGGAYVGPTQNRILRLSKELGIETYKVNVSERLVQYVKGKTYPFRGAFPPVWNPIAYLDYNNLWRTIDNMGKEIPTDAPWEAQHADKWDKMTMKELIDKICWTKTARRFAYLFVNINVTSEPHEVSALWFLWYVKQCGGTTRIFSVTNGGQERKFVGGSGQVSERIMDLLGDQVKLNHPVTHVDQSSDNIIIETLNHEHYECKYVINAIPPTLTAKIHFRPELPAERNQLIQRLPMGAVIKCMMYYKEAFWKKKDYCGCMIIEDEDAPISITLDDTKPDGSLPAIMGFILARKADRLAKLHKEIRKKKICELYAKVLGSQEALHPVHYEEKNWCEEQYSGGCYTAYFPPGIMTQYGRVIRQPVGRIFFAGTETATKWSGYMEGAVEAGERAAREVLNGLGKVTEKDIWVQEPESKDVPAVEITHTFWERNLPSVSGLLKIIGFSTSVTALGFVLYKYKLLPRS
As to the kind of experiment: Inhibition of MAO-A (unknown origin) using p-tyramine as substrate preincubated for 15 mins followed by substrate addition and measured after 15 mins by Amplex red fluorescence based microplate reader assay.

The next series is filed under the species Homo sapiens. Put plainly: Selectivity index, ratio of IC50 for inhibition of MAO-B (unknown origin) to IC50 for inhibition of MAO-A (unknown origin). The method in brief:
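Amplex Red coupled assay. Test sample was preincubated with MAO-A or MAO-B at 37 °C for 15 min. p-Tyramine substrate working solution was added, with HRP converting the H2O2 formed to resorufin, for a further 15 min at 37 °C. Fluorescence read at Ex 545/Em 590 nm. […] SI = MAO-B IC50 / MAO-A IC50.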

The test system of the next series is PC-12. Put plainly: Neurocytoprotective activity against CORT-induced damage in rat PC-12 cells at 0.5 to 4 uM measured after 24 hrs by MTT assay. As to conditions: dose 0.5-4 µM. The class given is functional, cell-based. Summed up: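 PC12 cells seeded at 5 × 10^4 cells/mL for 24 h. Medium was then replaced with compound (0.5–4.0 μM) plus 500 μM CORT (DMSO <1%) for 24 h. Viability was measured by MTT relative to the CORT model group.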

The next series is filed under the species Danio rerio. As to the kind of experiment: Antidepressant activity in reserpine-induced zebrafish AB depression model assessed as increase in exploratory ability at 0.1 to 1 uM pretreated for 40 mins with reserpine followed by compound addition and measured for 7 days by novel tank test. The class given is functional, organism-based. To be noted: dose 0.1-1 µM, time 7.0 day. Summed up: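 Zebrafish were exposed to 10 mg/L reserpine for 40 min. Compound (0.1, 0.5, 1 μM) or fluoxetine (1 μM) was given 24 h later for 7 days. Fish kept at 28.5 °C on a 14 h light/10 h dark cycle. Open-field and novel tank tests were video-tracked for distance, velocity, immobility and time in the top. Mean ± SD, n = 6.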

Series [3] relates to Mus musculus. As to the kind of experiment: Antidepressant activity in reserpine-induced ICR mouse model assessed as reduction in weight loss at 10 to 20 mg/kg pretreated with reserpine for 3 days followed by compound addition on 4 to 10 days. The series is classed as functional, organism-based. As to conditions: dose 10-20 mg/kg, time 6.0 day. The method in brief: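 Body weight was recorded daily. OFT: 5 min session scoring distance, speed, rearing and dejection. FST and TST: 6 min, with immobility scored over the last 4 min. Mean ± SD, n = 6; one-way ANOVA and t-test.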

The subject of series [4] is Mus musculus. Put plainly: Antidepressant activity in chronic unpredictable mild stress ICR mouse model assessed as reduction in depression-like behavior at 10 mg/kg administered for 2 weeks by open field test. The class given is functional, organism-based. The method in brief:
(§1)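 ICR mice received CUMS for 4 weeks: 11 stressors given randomly twice daily, 42 days in total. OFT: 5 min session scoring distance, speed, rearing and dejection. FST/TST: 6 min, with immobility scored over the last 4 min. Sucrose preference test was also run. Mean ± SD, n = 6.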

Series [5] deals with Mus musculus. As to the kind of experiment: Antidepressant activity in chronic unpredictable mild stress ICR mouse model assessed as decrease in immobility time at 10 to 20 mg/kg measured after 2 weeks by tail suspension test. The class given is functional, organism-based. To be noted: dose 10-20 mg/kg. The method in brief:
as §1

Series [6] is described as follows: Toxicity in mouse assessed as toxic effect on liver at 10 to 20 mg/kg by H and E staining based assay. As to conditions: in vivo, dose 10-20 mg/kg. The series is classed as organism-based. The method in brief: (§2)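 Mice given compound at 10 or 20 mg/kg, with fluoxetine 20 mg/kg as comparator. Paraffin tissue sections of 4 μm were cut. Staining: hematoxylin 5 min, 75% HCl-ethanol differentiation 30 s, eosin 2 min. Organs (liver, kidney, lung, heart, spleen) examined at ×400; hippocampus (CA1, CA3, DG) at ×200.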

Series [7] can be described thus: Toxicity in mouse assessed as toxic effect on lung at 10 to 20 mg/kg by H and E staining based assay. The series is classed as organism-based. As to conditions: in vivo, dose 10-20 mg/kg. The method in brief:
as §2

Series [8] has as its system Mus musculus. As to the kind of experiment: Antidepressant activity in reserpine-induced mouse assessed as increase in 5-HT1AR expression at 10 to 20 mg/kg pretreated with reserpine for 3 days followed by compound addition on day 4 to 10 by Western blot analysis. The series is classed as functional, organism-based. To be noted: dose 10-20 mg/kg, time 6.0 day. The method in brief:
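Whole-brain protein was quantified by BCA and diluted to 3 mg/mL, then run on 4−20% SDS-PAGE and blotted. Primary antibody at 4 °C overnight, secondary 1 h at room temperature. 5-HT1AR and 5-HT2AR levels are relative; mean ± SD, n = 3.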

In series [9] the test system is Mus musculus. Put plainly: Antidepressant activity in reserpine-induced mouse hippocampal tissue model assessed as increase in 5-HT level at 10 to 20 mg/kg pretreated with reserpine for 3 days followed by compound addition on day 4 to 10 by HPLC analysis. As to conditions: dose 10-20 mg/kg; time 6 day. The class given is functional.
Series [10] can be described thus: AUC(0 to 24 hrs) in Sprague-Dawley rat at 2 mg/kg, iv measured upto 1440 mins by LC-MS/MS analysis. The series is classed as ADME, organism-based. To be noted: in vivo. Details: dose 2 mg/kg, time < 1440 min, route iv.
Series [11] is described as follows: AUC(0 to infinity) in Sprague-Dawley rat at 2 mg/kg, iv measured upto 1440 mins by LC-MS/MS analysis. The series is classed as ADME, organism-based. Details: dose 2 mg/kg, time < 1440 min, route iv. As to conditions: in vivo.
Series [12] can be described thus: Half life in Sprague-Dawley rat at 10 mg/kg, IG measured upto 1440 mins by LC-MS/MS analysis. The class given is ADME, organism-based. As to conditions: in vivo, po.
Series [13] is described as follows: Tmax in Sprague-Dawley rat at 2 mg/kg, iv measured upto 1440 mins by LC-MS/MS analysis. The series is classed as ADME, organism-based. As to conditions: in vivo.
The nature of series [14]: Tmax in Sprague-Dawley rat at 10 mg/kg, IG measured upto 1440 mins by LC-MS/MS analysis. The class given is ADME, organism-based. To be noted: in vivo, po.
Series [15] is described as follows: Clearance in Sprague-Dawley rat at 2 mg/kg, iv measured upto 1440 mins by LC-MS/MS analysis. The class given is ADME, organism-based. As to conditions: in vivo.
Series [16] is described as follows: Clearance in Sprague-Dawley rat at 10 mg/kg, IG measured upto 1440 mins by LC-MS/MS analysis. The series is classed as ADME, organism-based. To be noted: in vivo, po.

Molecules are shown by their SMILES. Calls of active or inactive are those of the source. No cut-off for these calls is given here.

Consider `O=C1c2ccccc2-c2nccc3cc(OCCCCCN4CCN(c5ccccc5F)CC4)cc1c23`, for which, in [1], the “fold change (FC)” value is reported as 0.014. For the same compound, the midpoint of inhibition in series [2], the IC50, lay at 4 nM. The Ratio IC50 in the series filed under Homo sapiens amounted to 262. The result in the series with PC-12, in the series listed under Danio rerio, in the series on Mus musculus [3], in the series with Mus musculus [4], in the series with Mus musculus [5] and with Mus musculus [8] was Active. Further, the Activity entry in series [6] is “Non-Toxic”; in series [7], “Non-Toxic”; in the series on Mus musculus [9] it was 579.92 ng/mL. Besides, the area under the curve AUC(0-t) at 24 h in [10] turned out to be 2230 ng·h/mL. In series [11], this compound had a total exposure AUC(0-inf) of 2320 ng·h/mL. The same compound gave a half-life in series [12] of 5.22 h. In addition, the Tmax in series [13] was determined as 4.8 min; in series [14] it was 1.33 h. Further, the clearance in series [15] stood at 14.5 mL/min/kg. Further, in series [16], the apparent clearance (CL/F) worked out at 346 mL/min/kg.
